From ChEMBL document CHEMBL3621151, “Orally bioavailable Syk inhibitors with activity in a rat PK/PD model” (Bioorg Med Chem Lett, 2015)
The source made the active and inactive calls. The calls are words filed in the database; no cut-off is given here.

Tests used:
Rattus norvegicus [1] = assay: In vivo inhibition of Syk in Lewis rat assessed as reduction in antiCD32-antibody-induced SLP76 phosphorylation in peripheral blood monocytes at 3 mg/kg, po measured after 4 hrs relative to vehicle-treated control; assay type: functional
Method in brief: (§1)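 Lewis rats were given a single oral dose of 3 mg/kg. Blood was sampled at 2, 4, 8 and 24 h for compound levels. Ex vivo, peripheral blood monocytes were stimulated through FcγR with anti-CD32 antibody, and SLP76 phosphorylation was quantified as % pSLP76.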

Rattus norvegicus [2] = assay: In vivo inhibition of Syk in Lewis rat assessed as reduction in antiCD32-antibody-induced SLP76 phosphorylation in peripheral blood monocytes at 3 mg/kg, po measured after 2 hrs relative to vehicle-treated control; assay type: functional; method in brief: as §1
Liver microsome [3] = assay: Drug metabolism in human liver microsomes assessed as pyrazole N-demethylation; assay type: ADME
Liver microsome [4] = assay: Drug metabolism in rat liver microsomes assessed as pyrazole hydroxylation; assay type: ADME
Liver = assay: Drug level in rat liver at 1 mg/kg, iv; assay type: ADME, organism-based; conditions: in vivo
Method in brief: (§2)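 Rats received a single iv dose of 1 mg/kg. Compound concentrations were measured in blood, liver and kidney and expressed as ng/g.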

[5] = Oral bioavailability in Sprague-Dawley rat at 3 mg/kg administered as cassette dosing; assay type: ADME, organism-based; conditions: in vivo
Method in brief: (§3)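 Cassette dosing in Sprague Dawley rats: iv 1 mg/kg in NMP/PEG200 (3:7) and po 3 mg/kg in CMC/water/Tween (0.5:99:0.5). Dose-normalized values are marked as such.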

[6] = Clearance in Sprague-Dawley rat at 1 mg/kg, iv and 3 mg/kg, po administered as cassette dosing; assay type: ADME, organism-based; conditions: in vivo; method in brief: as §3
Liver microsome [7] = assay: Drug metabolism in rat liver microsomes assessed as lactam hydroxylation; assay type: ADME
[8] = Drug uptake in Lewis rat blood at 3 mg/kg, po measured after 4 hrs; assay type: ADME, organism-based; conditions: read-out: Drug uptake; method in brief: as §1
Blood = assay: Drug level in rat blood at 1 mg/kg, iv; assay type: ADME, organism-based; conditions: in vivo; method in brief: as §2
[9] = biological target: T1, Voltage-gated inwardly rectifying potassium channel KCNH2 (Homo sapiens, UniProt Q12809); assay: Inhibition of human ERG by automated patch clamp assay
Rattus norvegicus [10] = assay: Dose normalized Cmax in Sprague-Dawley rat at 1 mg/kg, iv and 3 mg/kg, po administered as cassette dosing; assay type: ADME, organism-based; conditions: in vivo; method in brief: as §3
[11] = Toxicity in micronucleus (unknown origin) by micronucleus test
Salmonella typhimurium = assay: Toxicity in Salmonella typhimurium by Ames test; assay type: organism-based; conditions: salmonella enterica subsp. enterica serovar typhimurium
Aurora kinase B = Aurora kinase B (Homo sapiens, UniProt Q96GD4); assay: Inhibition of aurora B kinase (unknown origin) by cell based assay
[12] = Drug uptake in Lewis rat blood at 3 mg/kg, po measured after 2 hrs; assay type: ADME, organism-based; conditions: read-out: Drug uptake; method in brief: as §1
[13] = biological target: T1, Voltage-gated inwardly rectifying potassium channel KCNH2; assay: Inhibition of human ERG by binding assay
Liver microsome [14] = assay: Drug metabolism in human liver microsomes assessed as pyrazole hydroxylation; assay type: ADME
Rattus norvegicus [15] = assay: In vivo inhibition of Syk in Lewis rat assessed as reduction in antiCD32-antibody-induced SLP76 phosphorylation in peripheral blood monocytes at 3 mg/kg, po measured after 24 hrs relative to vehicle-treated control; assay type: functional, organism-based; method in brief: as §1
Aurora kinase A = biological target: T2, Aurora kinase A (Homo sapiens, UniProt O14965); assay: Inhibition of aurora A kinase (unknown origin) by enzymatic assay
T2 sequence (O14965 whole entry): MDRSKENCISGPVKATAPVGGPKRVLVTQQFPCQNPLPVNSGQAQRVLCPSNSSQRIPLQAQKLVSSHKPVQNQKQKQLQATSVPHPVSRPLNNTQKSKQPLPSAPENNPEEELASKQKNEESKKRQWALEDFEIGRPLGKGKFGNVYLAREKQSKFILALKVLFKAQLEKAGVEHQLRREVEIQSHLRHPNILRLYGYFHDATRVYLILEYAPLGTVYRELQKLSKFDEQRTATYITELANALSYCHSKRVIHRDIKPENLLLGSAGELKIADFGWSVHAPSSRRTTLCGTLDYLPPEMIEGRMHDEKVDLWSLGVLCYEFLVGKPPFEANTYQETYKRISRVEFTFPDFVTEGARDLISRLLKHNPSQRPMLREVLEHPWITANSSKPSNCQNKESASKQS

Liver microsome [16] = assay: Drug metabolism in human liver microsomes assessed as lactam hydroxylation; assay type: ADME
Liver microsome [17] = assay: Drug metabolism in rat liver microsomes assessed as pyrazole N-demethylation; assay type: ADME
[18] = Mean residence time in Sprague-Dawley rat at 1 mg/kg, iv and 3 mg/kg, po administered as cassette dosing; assay type: ADME, organism-based; conditions: in vivo; method in brief: as §3
[19] = Drug uptake in Lewis rat blood at 3 mg/kg, po measured after 24 hrs; assay type: ADME, organism-based; conditions: read-out: Drug uptake; method in brief: as §1
[20] = Volume of distribution at steady state in Sprague-Dawley rat at 1 mg/kg, iv and 3 mg/kg, po administered as cassette dosing; assay type: ADME, organism-based; conditions: in vivo, read-out: Vdss; method in brief: as §3
Rattus norvegicus [21] = assay: In vivo inhibition of Syk in Lewis rat assessed as reduction in antiCD32-antibody-induced SLP76 phosphorylation in peripheral blood monocytes at 3 mg/kg, po measured after 8 hrs relative to vehicle-treated control; assay type: functional; method in brief: as §1
[22] = biological target: T3, Tyrosine-protein kinase SYK (Homo sapiens, UniProt P43405); assay: Inhibition of Syk in anti-CD32 stimulated CD14+ human monocytes in presence of 90% human blood assessed as phospho-SLP76 level preincubated for 30 mins followed by anti-CD32 stimulation measured after 5 mins by flow cytometric analysis
[23] = biological target: T3, Tyrosine-protein kinase SYK
[24] = biological target: T3, Tyrosine-protein kinase SYK; assay: Inhibition of Syk in anti-igM stimulated human Ramos B cells assessed as phospho-BLNK level preincubated for 30 mins followed by anti-IgM stimulation measured after 15 mins by flow cytometric analysis; assay type: cell-based
[25] = Drug uptake in Lewis rat blood at 3 mg/kg, po measured after 8 hrs; assay type: ADME, organism-based; conditions: read-out: Drug uptake; method in brief: as §1
Kidney = assay: Drug level in rat kidney at 1 mg/kg, iv; assay type: ADME, organism-based; conditions: in vivo; method in brief: as §2
[26] = Ratio of drug level in kidney to blood in rat at 1 mg/kg, iv; assay type: ADME, organism-based
Method in brief: (§4)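 Rats received a single 1 mg/kg iv dose. Compound levels were then measured in blood, liver and kidney and expressed as ng/g of matrix. The ratio is tissue level over blood level.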

[27] = Ratio of drug level in liver to blood in rat at 1 mg/kg, iv; assay type: ADME, organism-based; method in brief: as §4
[28] = biological target: T1, Voltage-gated inwardly rectifying potassium channel KCNH2; assay: Inhibition of human ERG at 30 uM by manual patch clamp assay
Rattus norvegicus [29] = assay: Dose normalized AUC in Sprague-Dawley rat at 3 mg/kg, po administered as cassette dosing; assay type: ADME, organism-based; conditions: in vivo; method in brief: as §3
[30] = Solubility in pH 6.8 solution; assay type: physicochemical
[31] = Protein binding in human; assay type: ADME, organism-based; conditions: plasma, read-out: PB (converted)
[32] = Half life in rat liver microsomes; assay type: ADME

T1 sequence (Q12809 whole entry): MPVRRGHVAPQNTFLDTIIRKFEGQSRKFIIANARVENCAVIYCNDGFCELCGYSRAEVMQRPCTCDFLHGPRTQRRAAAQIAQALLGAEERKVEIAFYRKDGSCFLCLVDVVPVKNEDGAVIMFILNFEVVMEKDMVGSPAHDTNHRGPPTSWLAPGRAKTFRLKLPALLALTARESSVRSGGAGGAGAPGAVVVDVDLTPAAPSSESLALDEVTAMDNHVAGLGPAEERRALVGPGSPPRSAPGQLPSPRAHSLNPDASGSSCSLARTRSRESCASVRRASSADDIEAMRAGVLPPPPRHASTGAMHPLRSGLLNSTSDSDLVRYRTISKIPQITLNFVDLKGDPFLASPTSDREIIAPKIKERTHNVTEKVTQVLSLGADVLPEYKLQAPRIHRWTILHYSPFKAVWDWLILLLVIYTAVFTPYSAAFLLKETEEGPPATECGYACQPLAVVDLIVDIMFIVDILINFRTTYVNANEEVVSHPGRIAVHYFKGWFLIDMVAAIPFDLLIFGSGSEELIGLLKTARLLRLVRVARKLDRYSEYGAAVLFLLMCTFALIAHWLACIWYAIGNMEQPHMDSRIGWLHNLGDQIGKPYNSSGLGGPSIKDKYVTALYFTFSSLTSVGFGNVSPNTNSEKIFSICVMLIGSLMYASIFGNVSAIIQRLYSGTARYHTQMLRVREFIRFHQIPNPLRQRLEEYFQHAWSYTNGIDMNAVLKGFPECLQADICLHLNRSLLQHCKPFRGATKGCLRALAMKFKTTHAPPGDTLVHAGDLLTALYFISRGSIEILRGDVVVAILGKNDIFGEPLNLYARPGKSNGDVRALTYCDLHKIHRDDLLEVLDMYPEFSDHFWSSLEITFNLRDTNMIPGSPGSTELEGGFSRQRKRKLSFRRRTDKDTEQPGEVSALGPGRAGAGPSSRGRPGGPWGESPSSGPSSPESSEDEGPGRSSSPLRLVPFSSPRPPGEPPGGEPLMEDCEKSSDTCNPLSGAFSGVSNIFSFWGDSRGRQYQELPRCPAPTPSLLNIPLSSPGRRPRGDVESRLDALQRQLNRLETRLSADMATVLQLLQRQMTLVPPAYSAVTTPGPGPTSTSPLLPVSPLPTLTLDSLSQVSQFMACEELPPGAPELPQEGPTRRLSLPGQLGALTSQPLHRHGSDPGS
Sequence of Aurora kinase B (Q96GD4 whole entry): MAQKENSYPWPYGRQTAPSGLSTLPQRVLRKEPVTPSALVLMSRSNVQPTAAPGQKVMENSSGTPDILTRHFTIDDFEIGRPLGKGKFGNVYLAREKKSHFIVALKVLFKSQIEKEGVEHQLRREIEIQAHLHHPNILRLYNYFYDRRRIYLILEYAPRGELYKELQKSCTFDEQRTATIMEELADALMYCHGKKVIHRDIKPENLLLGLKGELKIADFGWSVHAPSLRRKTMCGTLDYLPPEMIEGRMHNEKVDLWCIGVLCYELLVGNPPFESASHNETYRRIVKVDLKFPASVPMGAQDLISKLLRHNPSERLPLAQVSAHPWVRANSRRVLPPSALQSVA

SMILES	Drug metabolism (Liver microsome [3])	Drug metabolism (Liver microsome [4])	bioavailability [5] [%]	clearance [6] [mL/min/kg]	Drug metabolism (Liver microsome [7])	Cmax/dose (Rattus norvegicus [10]) [nM]	Drug metabolism (Liver microsome [14])	IC50 (Aurora kinase A) [nM]	Drug metabolism (Liver microsome [16])	Drug metabolism (Liver microsome [17])	MRT [18] [min]	Vd [20] [L/kg]	IC50 [22] [nM]	IC50 [23] [nM]	IC50 [24] [nM]	further results
C[C@@H](Oc1nc(-c2cnn(C(F)F)c2)cc2ncsc12)[C@H]1CNC(=O)O1	metabolite_detected	metabolite_detected	88	4	metabolite_detected	917	metabolite_detected	57	metabolite_detected	metabolite_detected	360	1.3	522	38	284	inhibition in vivo at 3 mg/kg (Rattus norvegicus [1]): 79%; inhibition in vivo at 3 mg/kg (Rattus norvegicus [2]): 78%; Drug uptake (Liver): 2134 ng/g; concentration at 4 h [8]: 1340 nM; Drug uptake (Blood): 1014 ng/g; IC50 [9]: > 30000 nM; Activity [11]: Toxic; Activity (Salmonella typhimurium): Non-toxic; IC50 (Aurora kinase B): 110 nM; concentration at 2 h [12]: 1930 nM; IC50 [13]: > 30000 nM; inhibition (Rattus norvegicus [15]): inactive; concentration at 24 h [19]: 40 nM; inhibition in vivo at 3 mg/kg (Rattus norvegicus [21]): 60%; concentration at 8 h [25]: 827 nM; Drug uptake (Kidney): 1433 ng/g
NC(=O)c1nnc(N[C@@H]2CCCC[C@@H]2N)nc1Nc1cccc2cc[nH]c12	–	–	–	–	–	80	–	–	–	–	–	–	–	–	–	Kp [26]: 100; Drug uptake (Liver): 9175 ng/g; Drug uptake (Blood): 41 ng/g; Kp [27]: 100; IC50 [9]: 28000 nM; inhibition (INH) [28]: Not Active; Drug uptake (Kidney): 3866 ng/g
C[C@@H](Oc1cc(-c2cnn(C)c2)cc2ncsc12)[C@H]1CNC(=O)C1	–	–	–	–	–	–	–	–	–	–	–	–	186	33	89	–
C[C@@H](Oc1nc(-c2cnn(C)c2)cc2ncsc12)[C@H]1CNC(=O)C1	–	–	–	–	–	103	–	–	–	–	42	–	538	26	284	–
C[C@@H](Oc1cc(-c2cnn(C(F)F)c2)cc2ncsc12)[C@H]1CNC(=O)O1	–	–	–	–	–	803	–	–	–	–	282	–	230	9	107	–
COc1ccc(-c2cc3ncsc3c(O[C@H](C)[C@H]3CNC(=O)C3)n2)cc1OC	metabolite_detected	metabolite_detected	35	53	metabolite_detected	178	metabolite_detected	≤ 100	metabolite_detected	metabolite_detected	24	1.2	517	5	132	AUC/dose (Rattus norvegicus [29]): 858 nM.hr/(mg/kg)
C[C@@H](Oc1nc(-c2cnn(C)c2)cc2nscc12)[C@H]1CNC(=O)C1	metabolite_detected	metabolite_detected	27	86	metabolite_detected	109	metabolite_detected	800	metabolite_detected	metabolite_detected	30	2.4	290	40	247	solubility [30]: > 1000 µM; fraction unbound [31]: 0.2; AUC/dose (Rattus norvegicus [29]): 577 nM.hr/(mg/kg); half-life [32]: 34 min
CN(C)c1ccc(-c2cc3ncccc3c(NCCCN)n2)cc1	metabolite_detected	metabolite_detected	–	–	metabolite_detected	–	metabolite_detected	–	metabolite_detected	metabolite_detected	–	–	–	–	–	–

Second part, led by results:

Drug metabolism (Liver microsome [3])	Drug metabolism (Liver microsome [4])	bioavailability [5] [%]	clearance [6] [mL/min/kg]	Drug metabolism (Liver microsome [7])	Cmax/dose (Rattus norvegicus [10]) [nM]	Drug metabolism (Liver microsome [14])	IC50 (Aurora kinase A) [nM]	Drug metabolism (Liver microsome [16])	Drug metabolism (Liver microsome [17])	MRT [18] [min]	Vd [20] [L/kg]	IC50 [22] [nM]	IC50 [23] [nM]	IC50 [24] [nM]	SMILES	further results
–	–	–	–	–	263	–	–	–	–	156	–	1020	57	340	C[C@@H](Oc1cc(-c2cnn(C(F)F)c2)cc2nscc12)[C@H]1CNC(=O)C1	–
–	–	–	–	–	614	–	–	–	–	168	–	197	16	328	C[C@@H](Oc1cc(-c2cnn(C(F)F)c2)cc2nscc12)[C@H]1CNC(=O)O1	–
metabolite_detected	metabolite_detected	100	12	metabolite_detected	477	metabolite_detected	≤ 100	metabolite_detected	metabolite_detected	120	1.5	–	–	–	C[C@@H](Oc1cc(-c2cnn(C)c2)cc2nscc12)[C@H]1CNC(=O)O1	–
metabolite_detected	metabolite_detected	30	45	metabolite_detected	94	metabolite_detected	576	metabolite_detected	metabolite_detected	54	2.4	298	46	161	C[C@@H](Oc1cc(-c2cnn(C)c2)cc2nscc12)[C@H]1CNC(=O)C1	solubility [30]: > 1000 µM; fraction unbound [31]: 0.2; AUC/dose (Rattus norvegicus [29]): 1056 nM.hr/(mg/kg); half-life [32]: 34 min
